Marks after values point to notes of the source that are not given here.
Test system: Japanese patients with T2DM
Experiment: Plasma glucose concentrations, 7-day once-daily dosing
Assay type: in vivo, human
Method in brief: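 Plasma glucose was measured by a glucose dehydrogenase enzymatic UV method. Sampling was pre-breakfast/pre-dose and 0.5–24 h after breakfast on Day −1, after dosing on Days 1 and 7, and pre-breakfast on Days 11 and 14. Standardized ~600 kcal meals were given, with lunch and dinner at 4 and 12 h. AUC, Cmax and tmax were non-compartmental. MPG was the mean of the 0, 2, 4, 6, 12, 14 and 16 h values. LS mean difference vs placebo with 95% CI.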

CCOc1ccc(Cc2cc([C@@H]3S[C@H](CO)[C@@H](O)[C@H](O)[C@H]3O)c(OC)cc2C)cc1 [Luseogliflozin, (1S)-1,5-anhydro-1-[5-(4-ethoxybenzyl)-2-methoxy-4-methylphenyl]-1-thio-D-glucitol]
FPG (24 h after dose) (0.5 mg OD, Day 1): 156 ± 23 mg/dL
FPG (24 h after dose) LS mean difference vs placebo (95% CI) (0.5 mg OD, Day 1): −7.15 (−16.0, 1.71) mg/dL
MPG0–16h (0.5 mg OD, Day 1): 224 ± 38.8 mg/dL
MPG0–16h LS mean difference vs placebo (95% CI) (0.5 mg OD, Day 1): −6.39 (−16.6, 3.79) mg/dL
Plasma glucose AUC0–4h (after breakfast) (0.5 mg OD, Day 1): 946 ± 175 mg·h/dL
Plasma glucose AUC0–4h (after breakfast) LS mean difference vs placebo (95% CI) (0.5 mg OD, Day 1): 29.4 (−25.0, 83.8) mg h/dL
Plasma glucose AUC4–8h (after lunch) (0.5 mg OD, Day 1): 915 ± 207 mg·h/dL
Plasma glucose AUC4–8h (after lunch) LS mean difference vs placebo (95% CI) (0.5 mg OD, Day 1): −111 (−191, −31.1)* mg h/dL
Plasma glucose AUC12–16h (after dinner) (0.5 mg OD, Day 1): 989 ± 114 mg·h/dL
Plasma glucose AUC12–16h (after dinner) LS mean difference vs placebo (95% CI) (0.5 mg OD, Day 1): −16.3 (−69.6, 37.0) mg h/dL
Plasma glucose C max0–4h (after breakfast) (0.5 mg OD, Day 1): 278 ± 53.0 mg/dL
Plasma glucose C max4–8h (after lunch) (0.5 mg OD, Day 1): 259 ± 52.3 mg/dL
Plasma glucose C max4–8h (after lunch) LS mean difference vs placebo (95% CI) (0.5 mg OD, Day 1): −43.5 (−68.5, −18.5)* mg/dL
Plasma glucose C max12–16h (after dinner) (0.5 mg OD, Day 1): 286 ± 32.5 mg/dL
Plasma glucose C max12–16h (after dinner) LS mean difference vs placebo (95% CI) (0.5 mg OD, Day 1): −16.0 (−35.0, 3.05) mg/dL
FPG (24 h after dose) (0.5 mg OD, Day 7): 145 ± 18 mg/dL
FPG (24 h after dose) LS mean difference vs placebo (95% CI) (0.5 mg OD, Day 7): −18.4 (−31.1, −5.75)* mg/dL
MPG0–16h (0.5 mg OD, Day 7): 204 ± 35.3 mg/dL
MPG0–16h LS mean difference vs placebo (95% CI) (0.5 mg OD, Day 7): −25.0 (−42.2, −7.90)* mg/dL
Plasma glucose AUC0–4h (after breakfast) (0.5 mg OD, Day 7): 810 ± 156 mg·h/dL
Plasma glucose AUC0–4h (after breakfast) LS mean difference vs placebo (95% CI) (0.5 mg OD, Day 7): −108 (−186, −29.3)* mg h/dL
Plasma glucose AUC4–8h (after lunch) (0.5 mg OD, Day 7): 887 ± 209 mg·h/dL
Plasma glucose AUC4–8h (after lunch) LS mean difference vs placebo (95% CI) (0.5 mg OD, Day 7): −165 (−267, −64.2)* mg h/dL
Plasma glucose AUC12–16h (after dinner) (0.5 mg OD, Day 7): 924 ± 108 mg·h/dL
Plasma glucose AUC12–16h (after dinner) LS mean difference vs placebo (95% CI) (0.5 mg OD, Day 7): −44.7 (−122, 32.2) mg h/dL
Plasma glucose C max0–4h (after breakfast) (0.5 mg OD, Day 7): 243 ± 42.1 mg/dL
Plasma glucose C max4–8h (after lunch) (0.5 mg OD, Day 7): 256 ± 61.7 mg/dL
Plasma glucose C max4–8h (after lunch) LS mean difference vs placebo (95% CI) (0.5 mg OD, Day 7): −46.2 (−76.1, −16.3)* mg/dL
Plasma glucose C max12–16h (after dinner) (0.5 mg OD, Day 7): 274 ± 34.6 mg/dL
Plasma glucose C max12–16h (after dinner) LS mean difference vs placebo (95% CI) (0.5 mg OD, Day 7): −9.79 (−35.5, 15.9) mg/dL
FPG (24 h after dose) (1 mg OD, Day 1): 146 ± 25 mg/dL
FPG (24 h after dose) LS mean difference vs placebo (95% CI) (1 mg OD, Day 1): −7.90 (−16.6, 0.795) mg/dL
MPG0–16h (1 mg OD, Day 1): 188 ± 30.0 mg/dL
MPG0–16h LS mean difference vs placebo (95% CI) (1 mg OD, Day 1): −18.4 (−28.3, −8.55)* mg/dL
Plasma glucose AUC0–4h (after breakfast) (1 mg OD, Day 1): 812 ± 158 mg·h/dL
Plasma glucose AUC0–4h (after breakfast) LS mean difference vs placebo (95% CI) (1 mg OD, Day 1): −48.9 (−102, 4.37) mg h/dL
Plasma glucose AUC4–8h (after lunch) (1 mg OD, Day 1): 766 ± 131 mg·h/dL
Plasma glucose AUC4–8h (after lunch) LS mean difference vs placebo (95% CI) (1 mg OD, Day 1): −89.1 (−166, −11.9)* mg h/dL
Plasma glucose AUC12–16h (after dinner) (1 mg OD, Day 1): 851 ± 117 mg·h/dL
Plasma glucose AUC12–16h (after dinner) LS mean difference vs placebo (95% CI) (1 mg OD, Day 1): −91.4 (−142, −40.8)* mg h/dL
Plasma glucose C max0–4h (after breakfast) (1 mg OD, Day 1): 255 ± 44.1 mg/dL
Plasma glucose C max4–8h (after lunch) (1 mg OD, Day 1): 223 ± 33.7 mg/dL
Plasma glucose C max4–8h (after lunch) LS mean difference vs placebo (95% CI) (1 mg OD, Day 1): −30.5 (−54.1, −7.02)* mg/dL
Plasma glucose C max12–16h (after dinner) (1 mg OD, Day 1): 255 ± 37.3 mg/dL
Plasma glucose C max12–16h (after dinner) LS mean difference vs placebo (95% CI) (1 mg OD, Day 1): −31.3 (−49.4, −13.3)* mg/dL
FPG (24 h after dose) (1 mg OD, Day 7): 139 ± 14 mg/dL
FPG (24 h after dose) LS mean difference vs placebo (95% CI) (1 mg OD, Day 7): −18.1 (−30.5, −5.62)* mg/dL
MPG0–16h (1 mg OD, Day 7): 184 ± 24.0 mg/dL
MPG0–16h LS mean difference vs placebo (95% CI) (1 mg OD, Day 7): −27.5 (−44.1, −10.8)* mg/dL
Plasma glucose AUC0–4h (after breakfast) (1 mg OD, Day 7): 780 ± 116 mg·h/dL
Plasma glucose AUC0–4h (after breakfast) LS mean difference vs placebo (95% CI) (1 mg OD, Day 7): −96.7 (−173, −20.0)* mg h/dL
Plasma glucose AUC4–8h (after lunch) (1 mg OD, Day 7): 787 ± 126 mg·h/dL
Plasma glucose AUC4–8h (after lunch) LS mean difference vs placebo (95% CI) (1 mg OD, Day 7): −138 (−236, −40.8)* mg h/dL
Plasma glucose AUC12–16h (after dinner) (1 mg OD, Day 7): 824 ± 125 mg·h/dL
Plasma glucose AUC12–16h (after dinner) LS mean difference vs placebo (95% CI) (1 mg OD, Day 7): −96.2 (−169, −23.2)* mg h/dL
Plasma glucose C max0–4h (after breakfast) (1 mg OD, Day 7): 240 ± 31.3 mg/dL
Plasma glucose C max4–8h (after lunch) (1 mg OD, Day 7): 229 ± 33.7 mg/dL
Plasma glucose C max4–8h (after lunch) LS mean difference vs placebo (95% CI) (1 mg OD, Day 7): −34.7 (−62.8, −6.53)* mg/dL
Plasma glucose C max12–16h (after dinner) (1 mg OD, Day 7): 242 ± 41.3 mg/dL
Plasma glucose C max12–16h (after dinner) LS mean difference vs placebo (95% CI) (1 mg OD, Day 7): −29.4 (−53.8, −5.06)* mg/dL
FPG (24 h after dose) (2.5 mg OD, Day 1): 141 ± 23 mg/dL
FPG (24 h after dose) LS mean difference vs placebo (95% CI) (2.5 mg OD, Day 1): −23.0 (−31.6, −14.4)* mg/dL
MPG0–16h (2.5 mg OD, Day 1): 210 ± 35.7 mg/dL
MPG0–16h LS mean difference vs placebo (95% CI) (2.5 mg OD, Day 1): −23.8 (−33.7, −13.9)* mg/dL
Plasma glucose AUC0–4h (after breakfast) (2.5 mg OD, Day 1): 868 ± 166 mg·h/dL
Plasma glucose AUC0–4h (after breakfast) LS mean difference vs placebo (95% CI) (2.5 mg OD, Day 1): −106 (−159, −53.6)* mg h/dL
Plasma glucose AUC4–8h (after lunch) (2.5 mg OD, Day 1): 879 ± 176 mg·h/dL
Plasma glucose AUC4–8h (after lunch) LS mean difference vs placebo (95% CI) (2.5 mg OD, Day 1): −147 (−224, −69.0)* mg h/dL
Plasma glucose AUC12–16h (after dinner) (2.5 mg OD, Day 1): 944 ± 123 mg·h/dL
Plasma glucose AUC12–16h (after dinner) LS mean difference vs placebo (95% CI) (2.5 mg OD, Day 1): −71.1 (−123, −19.2)* mg h/dL
Plasma glucose C max0–4h (after breakfast) (2.5 mg OD, Day 1): 254 ± 48.7 mg/dL
Plasma glucose C max4–8h (after lunch) (2.5 mg OD, Day 1): 250 ± 54.5 mg/dL
Plasma glucose C max4–8h (after lunch) LS mean difference vs placebo (95% CI) (2.5 mg OD, Day 1): −43.5 (−67.2, −19.7)* mg/dL
Plasma glucose C max12–16h (after dinner) (2.5 mg OD, Day 1): 279 ± 40.2 mg/dL
Plasma glucose C max12–16h (after dinner) LS mean difference vs placebo (95% CI) (2.5 mg OD, Day 1): −26.1 (−44.6, −7.60)* mg/dL
FPG (24 h after dose) (2.5 mg OD, Day 7): 122 ± 14 mg/dL
FPG (24 h after dose) LS mean difference vs placebo (95% CI) (2.5 mg OD, Day 7): −41.3 (−53.5, −29.0)* mg/dL
